Measurements published in ChEMBL document CHEMBL1177778, “One-pot multicomponent synthesis and anti-microbial evaluation of 2'-(indol-3-yl)-2-oxospiro(indoline-3,4'-pyran) derivatives” (2010).

Experiments:
Format in all cases: functional
Conditions in all cases: for zone of inhibition at 100 µg/mL: read-out: DIZ
Bacillus subtilis = assay: Antimicrobial activity against Bacillus subtilis at 100 ug/ml after 24 to 48 hrs by disk diffusion method
In short: (§1)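 Disc diffusion (cup plate) screen. Organism suspensions were applied to plates and incubated at 36 °C for 24–48 h in a sufficiently humid chamber, after which the zone of inhibition was read. Compounds were dissolved in DMSO as a stock solution and serially diluted to test solutions of 25, 50, 75, 100 and 150 µg/ml.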

[1] = test system: Staphylococcus epidermidis; assay: Antimicrobial activity against Staphylococcus epidermidis at 100 ug/ml after 24 to 48 hrs by disk diffusion method; in short: as §1
Aspergillus niger = assay: Antimicrobial activity against Aspergillus niger at 100 ug/ml after 24 to 48 hrs by disk diffusion method; in short: as §1
Staphylococcus aureus = assay: Antimicrobial activity against Staphylococcus aureus at 100 ug/ml after 24 to 48 hrs by disk diffusion method; in short: as §1

`O=C(N[C@H](CO)[C@H](O)c1ccc([N+](=O)[O-])cc1)C(Cl)Cl` [CHLORAMPHENICOL] was tested, and the zone of inhibition at 100 µg/mL (Bacillus subtilis) was 32 mm, the zone of inhibition at 100 µg/mL [1] was 31 mm and the zone of inhibition at 100 µg/mL (Aspergillus niger) was 25 mm. The zone of inhibition at 100 µg/mL (Staphylococcus aureus) was 29 mm.

`C#CCN1C(=O)[C@@]2(C(C#N)=C(c3c[nH]c4ccccc34)OC(N)=C2C(=O)OCC)c2ccccc21` gave a zone of inhibition at 100 µg/mL (Bacillus subtilis) of 17 mm, a zone of inhibition at 100 µg/mL [1] of 16 mm and a zone of inhibition at 100 µg/mL (Aspergillus niger) of 25 mm. It also gave a zone of inhibition at 100 µg/mL (Staphylococcus aureus) of 16 mm.

`Cc1[nH]c2ccccc2c1C1=C(C#N)[C@@]2(C(=O)c3cccc4cccc2c34)C(C#N)=C(N)O1` gave a zone of inhibition at 100 µg/mL (Bacillus subtilis) of 19 mm, a zone of inhibition at 100 µg/mL [1] of 16 mm and a zone of inhibition at 100 µg/mL (Aspergillus niger) of 26 mm. For the same molecule, the zone of inhibition at 100 µg/mL (Staphylococcus aureus) was 20 mm.

In the case of `CN1C(=O)[C@]2(C(C#N)=C(N)OC(c3c[nH]c4ccccc34)=C2C#N)c2ccccc21`, the zone of inhibition at 100 µg/mL (Bacillus subtilis) was 26 mm, the zone of inhibition at 100 µg/mL [1] was 28 mm and the zone of inhibition at 100 µg/mL (Aspergillus niger) was 27 mm. It also gave a zone of inhibition at 100 µg/mL (Staphylococcus aureus) of 27 mm.

Work on NYSTATIN yielded an inhibition zone (IZ) (Aspergillus niger) of 28 mm.

`CCOC(=O)C1=C(N)OC(c2c[nH]c3ccccc23)=C(C#N)[C@@]12C(=O)N(C)c1ccccc12` was tested, and the zone of inhibition at 100 µg/mL (Bacillus subtilis) was 13 mm, the zone of inhibition at 100 µg/mL [1] was 14 mm and the zone of inhibition at 100 µg/mL (Aspergillus niger) was 23 mm. It also gave a zone of inhibition at 100 µg/mL (Staphylococcus aureus) of 18 mm.

Molecule `CCOC(=O)C1=C(N)OC(c2c[nH]c3ccccc23)=C(C#N)[C@@]12C(=O)c1cccc3cccc2c13` has a zone of inhibition at 100 µg/mL (Bacillus subtilis) of 17 mm, a zone of inhibition at 100 µg/mL [1] of 18 mm and a zone of inhibition at 100 µg/mL (Aspergillus niger) of 27 mm. It also gave a zone of inhibition at 100 µg/mL (Staphylococcus aureus) of 20 mm.

`CCOC(=O)C1=C(N)OC(c2c(C)[nH]c3ccccc23)=C(C#N)[C@@]12C(=O)c1cccc3cccc2c13` gave a zone of inhibition at 100 µg/mL (Bacillus subtilis) of 18 mm, a zone of inhibition at 100 µg/mL [1] of 16 mm and a zone of inhibition at 100 µg/mL (Aspergillus niger) of 26 mm. For the same molecule, the zone of inhibition at 100 µg/mL (Staphylococcus aureus) was 20 mm.

`CCOC(=O)C1=C(N)OC(c2c[nH]c3ccccc23)=C(C#N)[C@@]12C(=O)Nc1ccccc12` was tested, and the zone of inhibition at 100 µg/mL (Bacillus subtilis) was 19 mm, the zone of inhibition at 100 µg/mL [1] was 18 mm and the zone of inhibition at 100 µg/mL (Aspergillus niger) was 23 mm. The zone of inhibition at 100 µg/mL (Staphylococcus aureus) was 18 mm.

For `C=CCN1C(=O)[C@@]2(C(C#N)=C(c3c[nH]c4ccccc34)OC(N)=C2C(=O)OCC)c2ccccc21`, the zone of inhibition at 100 µg/mL (Bacillus subtilis) was 14 mm, the zone of inhibition at 100 µg/mL [1] was 13 mm and the zone of inhibition at 100 µg/mL (Aspergillus niger) was 21 mm. The zone of inhibition at 100 µg/mL (Staphylococcus aureus) was 18 mm.

For `CCOC(=O)CN1C(=O)[C@@]2(C(C#N)=C(c3c[nH]c4ccccc34)OC(N)=C2C(=O)OCC)c2ccccc21`, the zone of inhibition at 100 µg/mL (Bacillus subtilis) was 12 mm, the zone of inhibition at 100 µg/mL [1] was 10 mm and the zone of inhibition at 100 µg/mL (Aspergillus niger) was 21 mm. It also gave a zone of inhibition at 100 µg/mL (Staphylococcus aureus) of 14 mm.

With `Cn1cc(C2=C(C#N)[C@@]3(C(=O)c4cccc5cccc3c45)C(C#N)=C(N)O2)c2ccccc21` the zone of inhibition at 100 µg/mL (Bacillus subtilis) was 36 mm, the zone of inhibition at 100 µg/mL [1] was 38 mm and the zone of inhibition at 100 µg/mL (Aspergillus niger) was 28 mm. It also gave a zone of inhibition at 100 µg/mL (Staphylococcus aureus) of 39 mm.

`N#CC1=C(N)OC(c2c[nH]c3ccccc23)=C(C#N)[C@@]12C(=O)N(Cc1ccccc1)c1ccccc12` gave a zone of inhibition at 100 µg/mL (Bacillus subtilis) of 30 mm, a zone of inhibition at 100 µg/mL [1] of 31 mm and a zone of inhibition at 100 µg/mL (Aspergillus niger) of 24 mm. For the same molecule, the zone of inhibition at 100 µg/mL (Staphylococcus aureus) was 29 mm.

GENTAMICIN SULFATE showed an inhibition zone (IZ) (Bacillus subtilis) of 30 mm, an inhibition zone (IZ) [1] of 28 mm and an inhibition zone (IZ) (Aspergillus niger) of 28 mm. For the same molecule, the inhibition zone (IZ) (Staphylococcus aureus) was 26 mm.

Molecule `CCOC(=O)CN1C(=O)[C@]2(C(C#N)=C(N)OC(c3c[nH]c4ccccc34)=C2C#N)c2ccccc21` has a zone of inhibition at 100 µg/mL (Bacillus subtilis) of 26 mm, a zone of inhibition at 100 µg/mL [1] of 25 mm and a zone of inhibition at 100 µg/mL (Aspergillus niger) of 25 mm. The zone of inhibition at 100 µg/mL (Staphylococcus aureus) was 24 mm.

`C#CCN1C(=O)[C@]2(C(C#N)=C(N)OC(c3c[nH]c4ccccc34)=C2C#N)c2ccccc21` was tested, and the zone of inhibition at 100 µg/mL (Bacillus subtilis) was 20 mm, the zone of inhibition at 100 µg/mL [1] was 19 mm and the zone of inhibition at 100 µg/mL (Aspergillus niger) was 25 mm. For the same molecule, the zone of inhibition at 100 µg/mL (Staphylococcus aureus) was 18 mm.

Work on `CCCCN1C(=O)[C@@]2(C(C#N)=C(c3c[nH]c4ccccc34)OC(N)=C2C(=O)OCC)c2ccccc21` yielded a zone of inhibition at 100 µg/mL (Bacillus subtilis) of 17 mm, a zone of inhibition at 100 µg/mL [1] of 14 mm and a zone of inhibition at 100 µg/mL (Aspergillus niger) of 27 mm. For the same molecule, the zone of inhibition at 100 µg/mL (Staphylococcus aureus) was 16 mm.

`CCOC(=O)C1=C(N)OC(c2c[nH]c3ccccc23)=C(C#N)[C@@]12C(=O)N(Cc1ccccc1)c1ccccc12` gave a zone of inhibition at 100 µg/mL (Bacillus subtilis) of 14 mm, a zone of inhibition at 100 µg/mL [1] of 15 mm and a zone of inhibition at 100 µg/mL (Aspergillus niger) of 24 mm. The zone of inhibition at 100 µg/mL (Staphylococcus aureus) was 16 mm.

`N#CC1=C(N)OC(c2c[nH]c3ccccc23)=C(C#N)[C@@]12C(=O)c1cccc3cccc2c13` showed a zone of inhibition at 100 µg/mL (Bacillus subtilis) of 40 mm, a zone of inhibition at 100 µg/mL [1] of 39 mm and a zone of inhibition at 100 µg/mL (Aspergillus niger) of 29 mm. For the same molecule, the zone of inhibition at 100 µg/mL (Staphylococcus aureus) was 38 mm.

Molecule `CCOC(=O)C1=C(N)OC(c2cn(C)c3ccccc23)=C(C#N)[C@@]12C(=O)c1cccc3cccc2c13` has a zone of inhibition at 100 µg/mL (Bacillus subtilis) of 18 mm, a zone of inhibition at 100 µg/mL [1] of 18 mm and a zone of inhibition at 100 µg/mL (Aspergillus niger) of 22 mm. It also gave a zone of inhibition at 100 µg/mL (Staphylococcus aureus) of 19 mm.

In the case of `N#CC1=C(N)OC(c2c[nH]c3ccccc23)=C(C#N)[C@@]12C(=O)Nc1ccccc12`, the zone of inhibition at 100 µg/mL (Bacillus subtilis) was 28 mm, the zone of inhibition at 100 µg/mL [1] was 30 mm and the zone of inhibition at 100 µg/mL (Aspergillus niger) was 28 mm. It also gave a zone of inhibition at 100 µg/mL (Staphylococcus aureus) of 29 mm.
